From ChEMBL document CHEMBL1139437, “Design, synthesis, and preliminary pharmacological evaluation of 4-aminopiperidine derivatives as N-type calcium channel blockers active on pain and neuropathic pain” (J Med Chem, 2004)
pIC50: −log10 of the molar value.

How the values were obtained:
Mus musculus [1] = assay: Analgesic activity was evaluated in mouse hotplate test; expressed as licking latency after 15 min of treatment at a dose of 30 ug intracerebroventricularly; format: functional
Method in brief: (§1)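 Male Swiss albino mice (23-30 g); icv injection of 5 μL (saline or H2O/DMSO 2:1) under brief anaesthesia. Paw-licking latency (s) on hot plate read before injection and every 15 min up to 60 min. Mice with pretest latency below 12 or over 18 s excluded; cutoff 45 s. Statistics against saline- or vehicle-treated controls.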

Mus musculus [2] = assay: Analgesic activity was evaluated in mouse hotplate test; expressed as licking latency after 30 min of treatment at a dose of 30 ug intracerebroventricularly; format: functional; method in brief: as §1
Mus musculus [3] = organism: Mus musculus; assay: Percentage analgesic efficacy when compared to morphine; format: functional; set-up: concentration or dose not given beside the values
Method in brief: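 Male Swiss albino mice, hot-plate test, paw-licking latency; pretest 12–18 s required, cutoff 45 s. Icv injection of 5 μL under brief anaesthesia, in saline or H2O/DMSO 2:1, at maximal soluble dose. Latency read before and every 15 min after dosing. Efficacy = (peak latency − pretest) as % of the same value for morphine 10 μg/mouse icv; non-significant effects scored 0.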

Mus musculus [4] = assay: Analgesic activity was evaluated in mouse hotplate test; expressed as licking latency after 45 min of treatment at a dose of 30 ug intracerebroventricularly; format: functional; method in brief: as §1
Rattus norvegicus [5] = assay: Antihyperalgesic activity was evaluated in rat (sn) paw pressure test after 30 min at a dose of 30 ug intracerebroventricularly
Rattus norvegicus [6] = assay: Antihyperalgesic activity was evaluated in rat (dx) paw pressure test after 30 min at a dose of 30 ug intracerebroventricularly
Rattus norvegicus [7] = assay: Antihyperalgesic activity was evaluated in rat (dx) paw pressure test after 45 min at a dose of 30 ug intracerebroventricularly
Rattus norvegicus [8] = assay: Antihyperalgesic activity was evaluated in rat (dx) paw pressure test after 60 min at a dose of 30 ug intracerebroventricularly
Rattus norvegicus [9] = assay: Antihyperalgesic activity was evaluated in rat (sn) paw pressure test after 45 min at a dose of 30 ug intracerebroventricularly
Rattus norvegicus [10] = assay: Antihyperalgesic activity was evaluated in rat (sn) paw pressure test after 60 min at a dose of 30 ug intracerebroventricularly
[11] = molecular target: Voltage-dependent N-type calcium channel subunit alpha-1B (Rattus norvegicus) (UniProt Q02294); assay: In vitro antagonism of N-type calcium channels expressed in PC12 cells was determined as the increase in intracellular calcium influx
Sequence of Voltage-dependent N-type calcium channel subunit alpha-1B (Rattus norvegicus) (Q02294 whole entry, looked up): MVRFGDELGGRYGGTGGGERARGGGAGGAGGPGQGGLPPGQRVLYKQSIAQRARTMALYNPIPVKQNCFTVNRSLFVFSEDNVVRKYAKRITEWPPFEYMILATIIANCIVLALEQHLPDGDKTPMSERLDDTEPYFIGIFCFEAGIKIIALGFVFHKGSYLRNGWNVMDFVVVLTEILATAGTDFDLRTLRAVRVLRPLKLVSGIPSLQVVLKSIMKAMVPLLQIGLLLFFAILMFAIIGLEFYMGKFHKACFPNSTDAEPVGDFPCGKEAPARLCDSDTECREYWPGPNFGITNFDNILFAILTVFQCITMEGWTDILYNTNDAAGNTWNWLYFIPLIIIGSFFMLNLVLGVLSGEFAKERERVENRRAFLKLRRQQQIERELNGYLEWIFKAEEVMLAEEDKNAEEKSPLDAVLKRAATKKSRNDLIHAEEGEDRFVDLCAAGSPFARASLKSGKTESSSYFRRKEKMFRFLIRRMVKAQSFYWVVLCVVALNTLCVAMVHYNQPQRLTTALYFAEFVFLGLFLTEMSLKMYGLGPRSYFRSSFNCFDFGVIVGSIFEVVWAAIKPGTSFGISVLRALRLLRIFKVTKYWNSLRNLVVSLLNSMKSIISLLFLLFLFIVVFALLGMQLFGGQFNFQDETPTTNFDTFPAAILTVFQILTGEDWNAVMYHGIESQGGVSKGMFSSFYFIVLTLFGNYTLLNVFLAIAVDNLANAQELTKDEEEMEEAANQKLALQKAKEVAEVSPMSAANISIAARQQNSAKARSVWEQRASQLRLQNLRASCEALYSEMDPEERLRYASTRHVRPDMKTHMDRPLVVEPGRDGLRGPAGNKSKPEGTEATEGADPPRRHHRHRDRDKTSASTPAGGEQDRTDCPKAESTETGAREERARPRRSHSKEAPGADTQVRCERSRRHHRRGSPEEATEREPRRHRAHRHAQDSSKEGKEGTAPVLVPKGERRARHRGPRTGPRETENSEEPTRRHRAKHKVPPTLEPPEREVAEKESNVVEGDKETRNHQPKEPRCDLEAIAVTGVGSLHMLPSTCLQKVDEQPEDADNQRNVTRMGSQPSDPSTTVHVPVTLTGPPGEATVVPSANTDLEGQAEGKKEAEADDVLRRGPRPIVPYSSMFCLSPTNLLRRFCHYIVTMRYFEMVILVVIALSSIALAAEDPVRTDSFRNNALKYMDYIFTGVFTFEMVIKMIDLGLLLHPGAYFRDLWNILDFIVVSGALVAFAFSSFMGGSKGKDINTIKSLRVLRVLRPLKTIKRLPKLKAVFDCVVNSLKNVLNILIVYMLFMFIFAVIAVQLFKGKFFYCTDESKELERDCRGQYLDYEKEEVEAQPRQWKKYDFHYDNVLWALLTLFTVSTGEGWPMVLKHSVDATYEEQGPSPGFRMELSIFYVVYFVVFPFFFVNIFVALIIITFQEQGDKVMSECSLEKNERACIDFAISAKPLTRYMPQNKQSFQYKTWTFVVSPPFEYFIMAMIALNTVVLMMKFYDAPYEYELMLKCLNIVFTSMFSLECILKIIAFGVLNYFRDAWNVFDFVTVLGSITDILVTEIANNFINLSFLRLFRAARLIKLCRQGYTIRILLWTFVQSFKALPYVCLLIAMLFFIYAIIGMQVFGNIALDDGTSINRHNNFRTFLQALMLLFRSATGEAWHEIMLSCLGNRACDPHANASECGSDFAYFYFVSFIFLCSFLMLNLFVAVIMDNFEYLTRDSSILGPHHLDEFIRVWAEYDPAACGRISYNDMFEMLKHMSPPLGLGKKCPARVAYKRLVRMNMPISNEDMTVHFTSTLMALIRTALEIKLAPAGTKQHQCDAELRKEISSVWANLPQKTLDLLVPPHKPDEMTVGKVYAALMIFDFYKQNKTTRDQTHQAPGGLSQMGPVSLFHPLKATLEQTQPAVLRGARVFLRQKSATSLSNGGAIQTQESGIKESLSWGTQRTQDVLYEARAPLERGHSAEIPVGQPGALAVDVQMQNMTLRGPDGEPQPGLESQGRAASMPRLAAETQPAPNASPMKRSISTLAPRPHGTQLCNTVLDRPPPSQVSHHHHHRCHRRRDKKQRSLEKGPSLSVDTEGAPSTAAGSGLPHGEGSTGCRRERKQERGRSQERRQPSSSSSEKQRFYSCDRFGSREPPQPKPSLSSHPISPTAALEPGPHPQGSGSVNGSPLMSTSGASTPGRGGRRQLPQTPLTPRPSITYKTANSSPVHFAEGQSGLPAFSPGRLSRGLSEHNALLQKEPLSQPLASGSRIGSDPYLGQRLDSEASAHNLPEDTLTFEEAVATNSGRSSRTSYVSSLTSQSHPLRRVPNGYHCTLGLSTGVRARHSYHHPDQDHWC

[12] = molecular target: Voltage-dependent N-type calcium channel subunit alpha-1B (Rattus norvegicus) (UniProt Q02294); assay: In vitro antagonism of N-type calcium channels expressed in PC12 cells was determined as the increase in intracellular calcium influx in the presence of 10 uM nifedipine
Mus musculus [13] = assay: Analgesic activity was evaluated in mouse hotplate test; expressed as licking latency after 30 min of treatment at a dose of 15 ug intracerebroventricularly; format: functional; method in brief: as §1
Mus musculus [14] = assay: Analgesic activity was evaluated in mouse hotplate test; expressed as licking latency after 45 min of treatment at a dose of 15 ug intracerebroventricularly; format: functional; method in brief: as §1
Mus musculus [15] = assay: Analgesic activity was evaluated in mouse hotplate test; expressed as licking latency after 15 min of treatment at a dose of 15 ug intracerebroventricularly; format: functional; method in brief: as §1
Mus musculus [16] = assay: Analgesic activity was evaluated in mouse hotplate test; expressed as licking latency after 30 min of treatment at a dose of 10 ug intracerebroventricularly; format: functional; method in brief: as §1
Mus musculus [17] = assay: Analgesic activity was evaluated in mouse hotplate test; expressed as licking latency after 45 min of treatment at a dose of 10 ug intracerebroventricularly; format: functional; method in brief: as §1
Mus musculus [18] = assay: Analgesic activity was evaluated in mouse hotplate test; expressed as licking latency after 15 min of treatment at a dose of 10 ug intracerebroventricularly; format: functional; method in brief: as §1
Rattus norvegicus [19] = assay: Antihyperalgesic activity was evaluated in rat (dx) paw pressure test after 30 min at a dose of 10 ug intracerebroventricularly
Rattus norvegicus [20] = assay: Antihyperalgesic activity was evaluated in rat (dx) paw pressure test after 45 min at a dose of 10 ug intracerebroventricularly
Rattus norvegicus [21] = assay: Antihyperalgesic activity was evaluated in rat (dx) paw pressure test after 60 min at a dose of 10 ug intracerebroventricularly
Rattus norvegicus [22] = assay: Antihyperalgesic activity was evaluated in rat (sn) paw pressure test after 30 min at a dose of 10 ug intracerebroventricularly
Rattus norvegicus [23] = assay: Antihyperalgesic activity was evaluated in rat (sn) paw pressure test after 45 min at a dose of 10 ug intracerebroventricularly
Rattus norvegicus [24] = assay: Antihyperalgesic activity was evaluated in rat (sn) paw pressure test after 60 min at a dose of 10 ug intracerebroventricularly
Mus musculus [25] = assay: Analgesic activity was evaluated in mouse hotplate test; expressed as licking latency after 30 min of treatment at a dose of 20 ug intracerebroventricularly; format: functional; method in brief: as §1
Mus musculus [26] = assay: Analgesic activity was evaluated in mouse hotplate test; expressed as licking latency after 45 min of treatment at a dose of 20 ug intracerebroventricularly; format: functional; method in brief: as §1
Mus musculus [27] = assay: Analgesic activity was evaluated in mouse hotplate test; expressed as licking latency after 15 min of treatment at a dose of 20 ug intracerebroventricularly; format: functional; method in brief: as §1
Mus musculus [28] = assay: Analgesic activity was evaluated in mouse hotplate test; expressed as licking latency after 15 min of treatment at a dose of 5 ug intracerebroventricularly; format: functional; method in brief: as §1
Mus musculus [29] = assay: Analgesic activity was evaluated in mouse hotplate test; expressed as licking latency after 30 min of treatment at a dose of 5 ug intracerebroventricularly; format: functional; method in brief: as §1
Mus musculus [30] = assay: Analgesic activity was evaluated in mouse hotplate test; expressed as licking latency after 45 min of treatment at a dose of 5 ug intracerebroventricularly; format: functional; method in brief: as §1

## COc1ccc(C(C#N)(CCCNC2CCN(CCOc3ccccc3)CC2)C(C)C)cc1OC.Cl (stereo not given)
Mus musculus [1]
  Latency: 22.6 s
Mus musculus [2]
  Latency: 16.5 s
Mus musculus [3]
  Efficacy: 59%
Mus musculus [4]
  Latency: 15.2 s
Rattus norvegicus [5]
  Activity: 57.3 g
Rattus norvegicus [6]
  Activity: 33.4 g
Rattus norvegicus [7]
  Activity: 38.6 g
Rattus norvegicus [8]
  Activity: 40.5 g
Rattus norvegicus [9]
  Activity: 55.6 g
Rattus norvegicus [10]
  Activity: 59.4 g
[11]
  pIC50: 5.42
[12]
  pIC50: 5.51

## COc1ccc(CCN2CCC(NCCCC(C#N)(c3ccc(OC)c(OC)c3)C(C)C)CC2)cc1OC.Cl (stereo not given)
Mus musculus [13]
  Latency: 18.3 s
Mus musculus [3]
  Efficacy: 0%
Mus musculus [14]
  Latency: 15.4 s
Mus musculus [15]
  Latency: 17.7 s

## CCCCNC1CCN(CCCC(c2ccccc2)c2ccccc2)CC1.O=C(O)C(=O)O
Mus musculus [16]
  Latency: 22.4 s
Mus musculus [3]
  Efficacy: 64%
Mus musculus [17]
  Latency: 15.8 s
Mus musculus [18]
  Latency: 22.6 s
Rattus norvegicus [19]
  Activity: 50.3 g
Rattus norvegicus [20]
  Activity: 52.6 g
Rattus norvegicus [21]
  Activity: 46.5 g
Rattus norvegicus [22]
  Activity: 57.5 g
Rattus norvegicus [23]
  Activity: 61.2 g
Rattus norvegicus [24]
  Activity: 63 g

## COc1ccc(C(C#N)(CCC(=O)N2CCC(NCCOc3ccccc3)CC2)C(C)C)cc1OC.O=C(O)C(=O)O (stereo not given)
Mus musculus [16]
  Latency: 18.5 s
Mus musculus [3]
  Efficacy: 0%
Mus musculus [17]
  Latency: 13.8 s
Mus musculus [18]
  Latency: 15.7 s

## Cl.O=C(CCC(c1ccc(F)cc1)c1ccc(F)cc1)NC1CCN(CCO)CC1
Mus musculus [13]
  Latency: 16.8 s
Mus musculus [3]
  Efficacy: 0%
Mus musculus [14]
  Latency: 17.3 s
Mus musculus [15]
  Latency: 16.9 s

## COc1ccc(C(C#N)(CCCNC2CCN(C/C=C/c3ccccc3)CC2)C(C)C)cc1OC.Cl (stereo not given)
Mus musculus [25]
  Latency: 20.2 s
Mus musculus [3]
  Efficacy: 69%
Mus musculus [26]
  Latency: 16.2 s
Mus musculus [27]
  Latency: 24.3 s

## COc1ccc(CCNC2CCN(CCCC(c3ccccc3)c3ccccc3)CC2)cc1OC.O=C(O)C(=O)O
Mus musculus [3]
  Efficacy: 0%
Mus musculus [28]
  Latency: 17.7 s
Mus musculus [29]
  Latency: 16.4 s
Mus musculus [30]
  Latency: 16.8 s

## O=C(CCC(c1ccc(F)cc1)c1ccc(F)cc1)NC1CCNCC1.O=C(O)C(=O)O
Mus musculus [25]
  Latency: 16.7 s
Mus musculus [3]
  Efficacy: 64%
Mus musculus [26]
  Latency: 17.1 s
Mus musculus [27]
  Latency: 21.8 s

## COc1ccc(CCNC2CCN(CCCC(c3ccc(F)cc3)c3ccc(F)cc3)CC2)cc1OC.Cl
Mus musculus [16]
  Latency: 16.3 s
Mus musculus [3]
  Efficacy: 51%
Mus musculus [17]
  Latency: 16.6 s
Mus musculus [18]
  Latency: 21.5 s
